Measured values as given in ChEMBL document CHEMBL1143386, “Prodrugs of perzinfotel with improved oral bioavailability” (J Med Chem, 2009).

Legend:
Rattus norvegicus [1] = species: Rattus norvegicus; assay: Antinociceptive activity in Sprague-Dawley rat assessed as reversal of PGE2-induced thermal hypersensitivity after 5 hrs; type: functional
Outline: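 Male Sprague-Dawley rats (200-250 g) fasted ~16 h and dosed orally in 2% Tween-80/0.5% methylcellulose (1 mL/kg) 0.5-48 h before intradermal PGE2 (0.1 mg in 50 µL). Tail-withdrawal latency was read 30 min later in water at 34-58 °C, with a 20 s cutoff. T10 from each rat's temperature-effect curve; within-subjects repeated-measures ANOVA, p < 0.05.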

[2] = Chemical stability at pH 4.5 after 4 hrs; type: physicochemical; conditions: buffer, read-out: Stability
Outline: (§1)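 Compound at 0.01 mg/mL final in a 9:1 mix of aqueous buffer (pH 1.0, 4.5, 6.6 or 7.4) or simulated gastric fluid with acetonitrile, held at 37 °C in the autosampler. Injected every 4 h over 24 h onto C8 HPLC. Percent remaining from peak area at 304 nm, corrected by internal standard; products confirmed by LC/MS (-ESI).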

[3] = Chemical stability in simulated intestinal bile fluid after 4 hrs; type: physicochemical; conditions: read-out: Stability
Outline: (§2)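 Compound taken up in 9:1 simulated intestinal bile fluid:acetonitrile at a final 0.01 mg/mL, held in a 37 °C autosampler. HPLC injections every 4 h over 24 h. Percent remaining taken from peak area at 304 nm, corrected by internal standard. Products identified by LC/MS (-ESI).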

[4] = Chemical stability at pH 4.5 after 8 hrs; type: physicochemical; conditions: buffer, read-out: Stability; outline: as §1
[5] = Half life in pH 8.5 buffer assessed as loss of 3-{2[8,9-Dioxo-2,6-diazabicyclo[5.2.0-[non-1(7)-en-2-yl}-3-oxido-7-oxo-7-phenyl-2,4,6-trioxa-3-phosphahept-1-yl Benzoate; type: physicochemical
Outline: (§3)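 Compound at a final 0.01 mg/mL in 9:1 pH 8.5 buffer or simulated intestinal fluid:acetonitrile, 37 °C. HPLC injections every 4 h over 24 h, with peak area at 304 nm corrected by internal standard and identities confirmed by LC/MS. Conversion kinetics fitted to a two-step first-order model to give rate constants, half-lives and Tmax of the hemiester.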

[6] = Chemical stability at pH 7.4 after 12 hrs; type: physicochemical; conditions: buffer, read-out: Stability; outline: as §1
[7] = Chemical stability at pH 6.6 after 8 hrs; type: physicochemical; conditions: buffer, read-out: Stability; outline: as §1
[8] = Chemical stability at pH 4.5 after 12 hrs; type: physicochemical; conditions: buffer, read-out: Stability; outline: as §1
Brain [9] = assay: Biodistribution in Sprague-Dawley rat brain assessed as formation of perzinfotel at 10 mg/kg, po after 0.167 hrs; type: ADME, organism-based; set-up: dose 10 mg/kg, route oral; conditions: in vivo
Outline: (§4)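 Male Sprague-Dawley rats given [14C]-labelled compound by oral gavage (parent at 30 mg/kg, prodrug at 10 mg/kg). Blood, plasma and brain taken at 0.167, 0.5, 1, 4, 8 and 24 h (n = 3 rats/time point). Total radioactivity measured in each matrix. Metabolite profiles from HPLC with in-line radioactivity detection.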

[10] = Chemical stability at pH 4.5 after 20 hrs; type: physicochemical; conditions: buffer, read-out: Stability; outline: as §1
[11] = Chemical stability in simulated gastric fluid after 8 hrs; type: physicochemical; conditions: read-out: Stability; outline: as §1
[12] = Chemical stability at pH 6.6 after 20 hrs; type: physicochemical; conditions: buffer, read-out: Stability; outline: as §1
[13] = Chemical stability at pH 1 after 20 hrs; type: physicochemical; conditions: buffer, read-out: Stability; outline: as §1
[14] = Chemical stability at pH 7.4 after 20 hrs; type: physicochemical; conditions: buffer, read-out: Stability; outline: as §1
[15] = Chemical stability in simulated intestinal bile fluid after 20 hrs; type: physicochemical; conditions: read-out: Stability; outline: as §2
[16] = Chemical stability at pH 6.6 after 4 hrs; type: physicochemical; conditions: buffer, read-out: Stability; outline: as §1
[17] = Chemical stability in simulated gastric fluid after 20 hrs; type: physicochemical; conditions: read-out: Stability; outline: as §1
[18] = Chemical stability at pH 4.5 after 16 hrs; type: physicochemical; conditions: buffer, read-out: Stability; outline: as §1
Blood [19] = assay: Biodistribution in Sprague-Dawley rat blood assessed as formation of perzinfotel at 10 mg/kg, po after 0.167 hrs; type: ADME, organism-based; set-up: dose 10 mg/kg, route oral; conditions: in vivo; outline: as §4
[20] = Chemical stability at pH 4.5 after 24 hrs; type: physicochemical; conditions: buffer, read-out: Stability; outline: as §1
Plasma [21] = assay: Biodistribution in Sprague-Dawley rat plasma assessed as formation of perzinfotel at 10 mg/kg, po after 0.167 hrs; type: ADME, organism-based; set-up: dose 10 mg/kg, route oral; conditions: in vivo; outline: as §4
[22] = Chemical stability in simulated intestinal bile fluid after 24 hrs; type: physicochemical; conditions: read-out: Stability; outline: as §2
[23] = Chemical stability at pH 7.4 after 16 hrs; type: physicochemical; conditions: buffer, read-out: Stability; outline: as §1
Plasma [24] = assay: Stability in rat plasma assessed as conversion of benzoic acid [2-(8,9-dioxo-2,6-diaza-bicyclo[5.2.0]non-1(7)-en-2-yl)-ethyl]-hydroxy-phosphinoyloxymethyl ester to perzinfotel after 3 hrs by Lc/MS analysis; type: ADME, cell-free
Outline: (§5)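 Dissolved at 0.05 mg/mL in rat plasma and incubated at 37 °C for 0–24 h. Samples quenched with acetonitrile and centrifuged; supernatant diluted and run on HPLC. Parent and conversion products quantified by peak area at 304 nm, corrected by internal standard, and confirmed by LC/MS. Kinetics fitted to a two-step first-order model.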

Brain [25] = assay: Biodistribution in Sprague-Dawley rat brain assessed as formation of perzinfotel at 10 mg/kg, po after 0.5 hrs; type: ADME, organism-based; set-up: dose 10 mg/kg, route oral; conditions: in vivo; outline: as §4
[26] = Chemical stability at pH 7.4 after 8 hrs; type: physicochemical; conditions: buffer, read-out: Stability; outline: as §1
[27] = Chemical stability at pH 1 after 12 hrs; type: physicochemical; conditions: buffer, read-out: Stability; outline: as §1
[28] = Chemical stability in simulated intestinal bile fluid after 12 hrs; type: physicochemical; conditions: read-out: Stability
Outline: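 Compound at 0.01 mg/mL final in a 9:1 mix of simulated intestinal bile fluid and acetonitrile at 37 °C. Fed-state medium pH 5.5 with 10 mM sodium taurocholate; fasted-state medium pH 6.0 with 1 mM. Sampled every 4 h to 24 h by HPLC. Percent remaining from 304 nm peak area, corrected by internal standard.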

[29] = Chemical stability in simulated gastric fluid after 4 hrs; type: physicochemical; conditions: read-out: Stability; outline: as §1
[30] = Chemical stability in simulated gastric fluid after 12 hrs; type: physicochemical; conditions: read-out: Stability; outline: as §1
[31] = Chemical stability in simulated gastric fluid after 24 hrs; type: physicochemical; conditions: read-out: Stability; outline: as §1
[32] = target: Glutamate NMDA receptor (Rattus norvegicus) (UniProt P35439+Q00959+Q00960+Q00961+Q62645+Q8VHN2+Q9R1M7); assay: Antagonist activity at rat brain NMDA receptor assessed as inhibition of glutamate-induced [3H]TCP binding at 300 uM
Outline: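 Functional NMDA antagonism was measured as inhibition of glutamate-stimulated [3H]-TCP binding to rat whole-brain membranes. The value is percent inhibition at a single concentration.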

[33] = Chemical stability in simulated intestinal bile fluid after 16 hrs; type: physicochemical; conditions: read-out: Stability; outline: as §2
[34] = Chemical stability at pH 1 after 24 hrs; type: physicochemical; conditions: buffer, read-out: Stability; outline: as §1
Plasma [35] = assay: Biodistribution in Sprague-Dawley rat plasma assessed as formation of perzinfotel at 10 mg/kg, po after 0.5 hrs; type: ADME, organism-based; set-up: dose 10 mg/kg, route oral; conditions: in vivo; outline: as §4
[36] = Chemical stability at pH 6.6 after 16 hrs; type: physicochemical; conditions: buffer, read-out: Stability; outline: as §1
[37] = Half life in simulated intestinal fluid assessed as loss of 3-{2[8,9-Dioxo-2,6-diazabicyclo[5.2.0-[non-1(7)-en-2-yl}-3-oxido-7-oxo-7-phenyl-2,4,6-trioxa-3-phosphahept-1-yl Benzoate; type: physicochemical; outline: as §3
[38] = Chemical stability at pH 6.6 after 12 hrs; type: physicochemical; conditions: buffer, read-out: Stability; outline: as §1
[39] = Chemical stability at pH 1 after 16 hrs; type: physicochemical; conditions: buffer, read-out: Stability; outline: as §1
[40] = Half life in Sprague-Dawley rat plasma assessed as loss of 3-{2[8,9-Dioxo-2,6-diazabicyclo[5.2.0-[non-1(7)-en-2-yl}-3-oxido-7-oxo-7-phenyl-2,4,6-trioxa-3-phosphahept-1-yl Benzoate; type: ADME; outline: as §5
[41] = Chemical stability at pH 1 after 4 hrs; type: physicochemical; conditions: buffer, read-out: Stability; outline: as §1
[42] = Chemical stability at pH 6.6 after 24 hrs; type: physicochemical; conditions: buffer, read-out: Stability; outline: as §1
Blood [43] = assay: Biodistribution in Sprague-Dawley rat blood assessed as formation of perzinfotel at 10 mg/kg, po after 0.5 hrs; type: ADME, organism-based; set-up: dose 10 mg/kg, route oral; conditions: in vivo; outline: as §4
Glutamate NMDA receptor = assay: Displacement of [3H]CGP-39653 from rat brain NMDA receptor
Outline: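 Competitive displacement of [3H]CGP-39653 at the NMDA recognition site, using rat whole-brain membranes.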

[44] = Chemical stability at pH 1 after 8 hrs; type: physicochemical; conditions: buffer, read-out: Stability; outline: as §1
[45] = Chemical stability in simulated gastric fluid after 16 hrs; type: physicochemical; conditions: read-out: Stability; outline: as §1
[46] = Chemical stability at pH 7.4 after 4 hrs; type: physicochemical; conditions: buffer, read-out: Stability; outline: as §1
[47] = Chemical stability in simulated intestinal bile fluid after 8 hrs; type: physicochemical; conditions: read-out: Stability; outline: as §2
[48] = Chemical stability at pH 7.4 after 24 hrs; type: physicochemical; conditions: buffer, read-out: Stability; outline: as §1
Rattus norvegicus [49] = species: Rattus norvegicus; assay: Half life in Sprague-Dawley rat plasma assessed as formation of perzinfotel; type: ADME; outline: as §5
Rattus norvegicus [50] = species: Rattus norvegicus; assay: Tmax in Sprague-Dawley rat plasma assessed as formation of benzoic acid [2-(8,9-dioxo-2,6-diaza-bicyclo[5.2.0]non-1(7)-en-2-yl)-ethyl]-hydroxy-phosphinoyloxymethyl ester; type: ADME; conditions: in vitro; outline: as §5
[51] = Tmax in pH 8.5 buffer assessed as formation of benzoic acid [2-(8,9-dioxo-2,6-diaza-bicyclo[5.2.0]non-1(7)-en-2-yl)-ethyl]-hydroxy-phosphinoyloxymethyl ester; type: physicochemical; outline: as §3
[52] = Half life in pH 8.5 buffer assessed as formation of perzinfotel; type: physicochemical; outline: as §3
[53] = Half life in simulated intestinal fluid assessed as formation of perzinfotel; type: physicochemical; conditions: simulated gi fluid; outline: as §3
[54] = Tmax in simulated intestinal fluid assessed as formation of benzoic acid [2-(8,9-dioxo-2,6-diaza-bicyclo[5.2.0]non-1(7)-en-2-yl)-ethyl]-hydroxy-phosphinoyloxymethyl ester; type: physicochemical; conditions: simulated gi fluid; outline: as §3

O=C(OCOP(=O)(CCN1CCCNc2c1c(=O)c2=O)OCOC(=O)c1ccccc1)c1ccccc1
ED50 (Rattus norvegicus [1]): 10 mg/kg | remaining at 4 h [2]: 100% | remaining at 4 h [3]: 99.5% | remaining at 8 h [4]: 100% | half-life [5]: 1.84 h | remaining at 12 h [6]: 75.6% | remaining at 8 h [7]: 95.7% | remaining at 12 h [8]: 99.8% | Drug uptake (Brain [9]): 88% | remaining at 20 h [10]: 99.5% | remaining at 8 h [11]: 99.3% | remaining at 20 h [12]: 89.4% | remaining at 20 h [13]: 98% | remaining at 20 h [14]: 62.2% | remaining at 20 h [15]: 98.5% | remaining at 4 h [16]: 98.1% | remaining at 20 h [17]: 98.3% | remaining at 16 h [18]: 99.7% | Drug uptake (Blood [19]): 88% | remaining at 24 h [20]: 99.5% | Drug uptake (Plasma [21]): 88% | remaining at 24 h [22]: 98.1% | remaining at 16 h [23]: 68.7% | Stability (Plasma [24]): 90% | Drug uptake (Brain [25]): 98% | remaining at 8 h [26]: 83.2% | remaining at 12 h [27]: 98.9% | remaining at 12 h [28]: 98.6% | remaining at 4 h [29]: 99.6% | remaining at 12 h [30]: 99% | remaining at 24 h [31]: 98% | inhibition [32]: 8% | remaining at 16 h [33]: 98.6% | remaining at 24 h [34]: 97.9% | Drug uptake (Plasma [35]): 98% | remaining at 16 h [36]: 91.5% | half-life [37]: 3.57 h | remaining at 12 h [38]: 93.7% | remaining at 16 h [39]: 98.5% | half-life [40]: < 4.2 min | remaining at 4 h [41]: 99.7% | remaining at 24 h [42]: 87.4% | Drug uptake (Blood [43]): 98% | IC50 (Glutamate NMDA receptor): 4.2 µM | remaining at 8 h [44]: 99.3% | remaining at 16 h [45]: 98.7% | remaining at 4 h [46]: 91.6% | remaining at 8 h [47]: 99.3% | remaining at 24 h [48]: 56.7%

O=C(OCOP(=O)(O)CCN1CCCNc2c1c(=O)c2=O)c1ccccc1
t1/2 (Rattus norvegicus [49]): 0.87 h | Tmax (Rattus norvegicus [50]): 0.19 h | Tmax [51]: 9.14 h | t1/2 [52]: > 24 h | t1/2 [53]: > 24 h | Tmax [54]: 14.48 h | IC50 (Glutamate NMDA receptor): 17 µM
